“Also recorded” adds a separate entry of the source.
Key:
Y304A-CFTR = Y304A-CFTR (Homo sapiens, UniProt P13569, Y304A); assay: Inside-out patch-clamp of CFTR currents in transfected CHO cells; type: cell-based; details: 200 nM VX-770, mean
In short: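 Relaxation assay: PKA-preactivated channels in 2 mM ATP at −30 mV exposed to test compound through a fast three-barrel perfusion system (dead time ∼30 ms). Current decay after sudden removal of 3 µM compound fitted with a single exponential to give relaxation time constant τ.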

WT-CFTR [1] = target: T1, WT-CFTR (Homo sapiens, UniProt P13569); assay: Inside-out patch-clamp of CFTR currents in transfected CHO cells; type: cell-based; details: mean
T1 sequence (P13569 whole entry): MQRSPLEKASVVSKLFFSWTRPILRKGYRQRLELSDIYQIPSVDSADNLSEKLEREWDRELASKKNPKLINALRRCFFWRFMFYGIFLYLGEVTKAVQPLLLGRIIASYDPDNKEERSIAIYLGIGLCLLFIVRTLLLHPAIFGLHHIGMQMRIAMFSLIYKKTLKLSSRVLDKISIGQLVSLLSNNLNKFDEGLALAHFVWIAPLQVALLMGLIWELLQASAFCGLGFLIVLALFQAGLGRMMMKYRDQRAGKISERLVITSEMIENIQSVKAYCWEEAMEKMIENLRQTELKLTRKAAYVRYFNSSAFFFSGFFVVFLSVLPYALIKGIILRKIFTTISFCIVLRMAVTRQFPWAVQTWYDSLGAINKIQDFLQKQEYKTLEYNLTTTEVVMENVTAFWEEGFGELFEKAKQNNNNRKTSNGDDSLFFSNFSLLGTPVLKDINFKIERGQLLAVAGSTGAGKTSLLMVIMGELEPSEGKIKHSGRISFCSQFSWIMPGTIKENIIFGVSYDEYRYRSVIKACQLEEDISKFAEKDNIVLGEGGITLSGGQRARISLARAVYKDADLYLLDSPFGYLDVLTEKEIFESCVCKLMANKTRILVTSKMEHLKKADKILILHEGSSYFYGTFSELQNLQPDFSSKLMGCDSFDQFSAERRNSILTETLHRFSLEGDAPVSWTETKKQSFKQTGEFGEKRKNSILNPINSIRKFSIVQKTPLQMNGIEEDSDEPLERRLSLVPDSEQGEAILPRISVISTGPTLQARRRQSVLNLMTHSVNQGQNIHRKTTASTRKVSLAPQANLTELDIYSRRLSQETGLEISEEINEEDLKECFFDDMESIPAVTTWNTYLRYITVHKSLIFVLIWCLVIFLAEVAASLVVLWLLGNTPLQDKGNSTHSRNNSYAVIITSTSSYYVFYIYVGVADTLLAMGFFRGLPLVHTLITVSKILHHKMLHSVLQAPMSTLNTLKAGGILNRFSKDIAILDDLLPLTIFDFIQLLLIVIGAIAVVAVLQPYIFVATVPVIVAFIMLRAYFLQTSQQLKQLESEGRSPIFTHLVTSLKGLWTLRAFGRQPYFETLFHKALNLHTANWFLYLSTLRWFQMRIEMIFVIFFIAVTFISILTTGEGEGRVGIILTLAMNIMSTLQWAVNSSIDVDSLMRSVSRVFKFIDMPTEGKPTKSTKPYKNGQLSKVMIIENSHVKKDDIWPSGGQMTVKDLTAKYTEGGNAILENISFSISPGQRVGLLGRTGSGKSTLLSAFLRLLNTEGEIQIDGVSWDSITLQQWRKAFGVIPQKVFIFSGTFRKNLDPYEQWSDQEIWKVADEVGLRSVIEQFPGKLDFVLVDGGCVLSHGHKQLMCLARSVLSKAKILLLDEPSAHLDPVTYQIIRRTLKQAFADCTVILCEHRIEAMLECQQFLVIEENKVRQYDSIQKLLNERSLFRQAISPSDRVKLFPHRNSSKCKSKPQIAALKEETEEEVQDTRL
In short: (§1)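 CFTR construct and GFP plasmid cotransfected into CHO cells, held at 27°C for 2–6 d. Inside-out patches at room temperature, −30 mV, NMDG-Cl solutions at pH 7.4. Channels preactivated with 25 IU PKA plus 2 mM MgATP, then test compound (max 40 µM) applied in 2 mM ATP. ATP-subtracted steady-state currents normalized to the 3 µM response in the same patch. Hill fit with base 0 and maximum 1; EC50 ± SD of fit; 3–7 patches per point.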

F304Y-mCFTR = F304Y-mCFTR (Mus musculus, UniProt P26361, F304Y); assay: as above; type: cell-based
F304Y-mCFTR, sequence (P26361 whole entry F304Y): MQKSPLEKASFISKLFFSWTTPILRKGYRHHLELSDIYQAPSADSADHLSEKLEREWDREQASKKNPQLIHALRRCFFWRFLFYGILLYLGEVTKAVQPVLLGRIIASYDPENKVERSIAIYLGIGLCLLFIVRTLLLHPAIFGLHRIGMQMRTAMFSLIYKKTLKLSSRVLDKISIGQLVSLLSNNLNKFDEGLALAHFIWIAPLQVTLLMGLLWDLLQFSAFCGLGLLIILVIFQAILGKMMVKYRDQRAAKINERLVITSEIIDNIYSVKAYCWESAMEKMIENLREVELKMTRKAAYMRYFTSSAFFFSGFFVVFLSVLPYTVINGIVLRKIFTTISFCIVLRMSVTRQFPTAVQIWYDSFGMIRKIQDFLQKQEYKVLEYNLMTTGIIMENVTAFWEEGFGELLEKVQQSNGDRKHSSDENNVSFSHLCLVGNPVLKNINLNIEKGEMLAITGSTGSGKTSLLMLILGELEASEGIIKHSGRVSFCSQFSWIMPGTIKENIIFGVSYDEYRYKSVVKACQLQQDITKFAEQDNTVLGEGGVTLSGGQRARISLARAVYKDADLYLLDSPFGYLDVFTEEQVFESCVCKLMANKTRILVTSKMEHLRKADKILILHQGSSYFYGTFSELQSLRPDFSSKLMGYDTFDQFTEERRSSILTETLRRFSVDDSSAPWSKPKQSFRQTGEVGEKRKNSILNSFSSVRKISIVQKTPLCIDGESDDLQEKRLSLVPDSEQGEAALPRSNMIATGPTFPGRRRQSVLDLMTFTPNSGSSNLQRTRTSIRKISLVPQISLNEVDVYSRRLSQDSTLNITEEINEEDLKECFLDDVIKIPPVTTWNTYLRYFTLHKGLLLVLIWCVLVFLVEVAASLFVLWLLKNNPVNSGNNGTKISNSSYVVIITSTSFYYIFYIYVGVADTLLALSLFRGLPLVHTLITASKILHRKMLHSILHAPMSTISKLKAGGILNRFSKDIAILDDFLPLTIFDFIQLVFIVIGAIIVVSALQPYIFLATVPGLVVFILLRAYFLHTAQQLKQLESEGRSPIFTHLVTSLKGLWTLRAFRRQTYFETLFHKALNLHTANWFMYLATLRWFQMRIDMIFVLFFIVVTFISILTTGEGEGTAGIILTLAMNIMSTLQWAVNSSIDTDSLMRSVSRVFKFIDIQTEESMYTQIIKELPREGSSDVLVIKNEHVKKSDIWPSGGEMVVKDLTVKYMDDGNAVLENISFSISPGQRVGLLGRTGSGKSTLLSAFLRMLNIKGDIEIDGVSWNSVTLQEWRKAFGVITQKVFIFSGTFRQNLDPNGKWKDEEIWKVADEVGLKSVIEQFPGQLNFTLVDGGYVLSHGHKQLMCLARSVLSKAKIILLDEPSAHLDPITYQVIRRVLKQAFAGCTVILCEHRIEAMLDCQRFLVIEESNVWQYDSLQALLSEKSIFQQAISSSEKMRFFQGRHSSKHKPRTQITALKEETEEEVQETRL
In short: as §1

F229A-CFTR = F229A-CFTR (Homo sapiens, UniProt P13569, F229A); assay: as above; type: cell-based; details: 200 nM VX-770, mean
F229A-CFTR, sequence (P13569 whole entry F229A): as the sequence (P13569 whole entry) above, with F229A counted along it
In short: as §1

F312A-CFTR = F312A-CFTR (Homo sapiens, UniProt P13569, F312A); assay: Inside-out patch-clamp of CFTR currents in transfected CHO cells; type: cell-based; details: 200 nM VX-770, 30 µM ATP, mean
F312A-CFTR, sequence (P13569 whole entry F312A): as the sequence (P13569 whole entry) above, with F312A counted along it

G551D-CFTR = G551D-CFTR (Homo sapiens, UniProt P13569, G551D); assay: Inside-out patch-clamp of CFTR currents in transfected CHO cells; type: cell-based
G551D-CFTR, sequence (P13569 whole entry G551D): as the sequence (P13569 whole entry) above, with G551D counted along it
In short: as §1

N1138L/G551D-CFTR = N1138L/G551D-CFTR (Homo sapiens, UniProt P13569, G551D/N1138L); assay: as above; type: cell-based; details: mean
N1138L/G551D-CFTR, sequence (P13569 whole entry G551D/N1138L): as the sequence (P13569 whole entry) above, with G551D, N1138L counted along it
In short: as §1

WT-CFTR [2] = target: T1, WT-CFTR; details: ref Jih and Hwang, 2013; cited from earlier work
D924N-CFTR = D924N-CFTR (Homo sapiens, UniProt P13569, D924N); assay: Inside-out patch-clamp of CFTR currents in transfected CHO cells; type: cell-based; details: 200 nM VX-770, 2 mM ATP, mean
D924N-CFTR, sequence (P13569 whole entry D924N): as the sequence (P13569 whole entry) above, with D924N counted along it
In short: as §1

F236A-CFTR = F236A-CFTR (Homo sapiens, UniProt P13569, F236A); assay: as above; type: cell-based; details: 200 nM VX-770, mean
F236A-CFTR, sequence (P13569 whole entry F236A): as the sequence (P13569 whole entry) above, with F236A counted along it
In short: as §1

WT-mCFTR = WT-mCFTR (Mus musculus, UniProt P26361); assay: Inside-out patch-clamp of CFTR currents in transfected CHO cells; type: cell-based; details: 200 nM VX-770, 2 mM ATP
WT-mCFTR, sequence (P26361 whole entry): as the sequence (P26361 whole entry F304Y) above, with Y304F counted along it
In short: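 Mouse CFTR expressed in CHO cells; inside-out patches. Phosphorylated channels opened by 2 mM ATP before the potentiator was applied (one potentiator at 200 nM). 5 µM CFTRinh-172 added at the end of each recording for baseline.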

S182A-CFTR = S182A-CFTR (Homo sapiens, UniProt P13569, S182A); assay: Inside-out patch-clamp of CFTR currents in transfected CHO cells; type: cell-based; details: 200 nM VX-770, mean
S182A-CFTR, sequence (P13569 whole entry S182A): as the sequence (P13569 whole entry) above, with S182A counted along it
In short: as §1

S1141K/G551D-CFTR = S1141K/G551D-CFTR (Homo sapiens, UniProt P13569, G551D/S1141K); assay: as above; type: cell-based; details: mean
S1141K/G551D-CFTR, sequence (P13569 whole entry G551D/S1141K): as the sequence (P13569 whole entry) above, with G551D, S1141K counted along it
In short: as §1

S263A-CFTR = S263A-CFTR (Homo sapiens, UniProt P13569, S263A); assay: as above; type: cell-based; details: 200 nM VX-770, mean
S263A-CFTR, sequence (P13569 whole entry S263A): as the sequence (P13569 whole entry) above, with S263A counted along it
In short: as §1

Y304A-CFTR, sequence (P13569 whole entry Y304A, the tested form may be a part): as the sequence (P13569 whole entry) above, with Y304A counted along it

CC(C)(C)c1cc(C(C)(C)C)c(NC(=O)c2c[nH]c3ccccc3c2=O)cc1O [VX-770, N-(2,4-di-tert-butyl-5-hydroxyphenyl)-4-oxo-1,4-dihydroquinoline-3-carboxamide]
τoff (VX-770) (Y304A-CFTR): 18 ± 6 s
τon (VX-770) (Y304A-CFTR): 49 ± 11 s
τoff (VX-770) (WT-CFTR [1]; current decay on removal of 200 nM VX-770, 2 mM ATP): 361 ± 39 s
τon (VX-770) (WT-CFTR [1]; current rise on application of 200 nM VX-770, 2 mM ATP): 6.7 ± 1.2 s
Potentiation of currents by VX-770 (F304Y-mCFTR): restores the potentiating effects; also recorded: Restoring the effect
τoff (VX-770) (F229A-CFTR): 338 ± 49 s
τon (VX-770) (F229A-CFTR): 6.2 ± 1.3 s
τoff (VX-770) (F312A-CFTR): 38 ± 5 s
τon (VX-770) (F312A-CFTR): 15 ± 1 s
τoff (VX-770) (G551D-CFTR; current decay on removal of VX-770, mean): 68 ± 14 s
τon (VX-770) (G551D-CFTR; current rise on application of VX-770, mean): 5.9 ± 2.4 s
τoff (VX-770) (N1138L/G551D-CFTR): 268 ± 25 s
τon (VX-770) (N1138L/G551D-CFTR): 18 ± 5 s
Saturating concentration for VX-770 (WT-CFTR [2]): 200 nM
τoff (VX-770) (D924N-CFTR): 115 ± 7 s
τon (VX-770) (D924N-CFTR): 78 ± 18 s
τoff (VX-770) (F236A-CFTR): 173 ± 45 s
τon (VX-770) (F236A-CFTR): 19 ± 8 s
Potentiation of currents by VX-770 (WT-mCFTR): fails to potentiate
τoff (VX-770) (S182A-CFTR): 343 ± 96 s
τon (VX-770) (S182A-CFTR): 8.2 ± 1.5 s
τoff (VX-770) (S1141K/G551D-CFTR): 221 ± 50 s
τon (VX-770) (S1141K/G551D-CFTR): 14 ± 6 s
τoff (VX-770) (S263A-CFTR): 288 ± 68 s
τon (VX-770) (S263A-CFTR): 6.1 ± 1.5 s
